pEC50, pKi: −log10 of the molar value.
Assays:
[1] = molecular target: T1, 5-hydroxytryptamine receptor 2C (Homo sapiens, UniProt P28335); test: (§1) Agonist activity at human recombinant 5HT2C receptor expressed in CHOK1 cells assessed as induction of calcium mobilization by FLIPR assay; assay type: functional, cell-based, CHO-K1
T1 sequence (P28335 whole entry): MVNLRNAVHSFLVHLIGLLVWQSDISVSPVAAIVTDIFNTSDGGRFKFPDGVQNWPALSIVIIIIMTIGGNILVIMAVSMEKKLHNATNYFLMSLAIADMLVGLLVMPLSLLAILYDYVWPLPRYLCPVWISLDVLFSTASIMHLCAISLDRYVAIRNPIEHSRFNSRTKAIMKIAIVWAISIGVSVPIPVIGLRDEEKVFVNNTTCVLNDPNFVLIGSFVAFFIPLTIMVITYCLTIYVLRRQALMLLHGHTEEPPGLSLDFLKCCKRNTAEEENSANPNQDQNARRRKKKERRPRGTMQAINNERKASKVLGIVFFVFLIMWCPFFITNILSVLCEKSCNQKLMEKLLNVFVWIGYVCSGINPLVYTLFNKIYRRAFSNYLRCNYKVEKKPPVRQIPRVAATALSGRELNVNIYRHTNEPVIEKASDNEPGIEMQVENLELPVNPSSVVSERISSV

[2] = molecular target: T1, 5-hydroxytryptamine receptor 2C; test: Displacement of [3H]meselurgine from human recombinant 5HT2C receptor expressed in Swiss mouse 3T3 cells by SPA; assay type: cell-based
Summary of the method: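 Competition binding against [3H]-meselurgine at the human 5-HT2C receptor, read by scintillation proximity assay, using membrane preparations made from Swiss 3T3 cells expressing the recombinant receptor.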

[3] = molecular target: T2, 5-hydroxytryptamine receptor 2C (Homo sapiens) (UniProt P28335); test: as §1; assay type: functional, cell-based; conditions: CHO-K1
T2 sequence (whole entry): T1 sequence (P28335 whole entry)

[4] = molecular target: 5-hydroxytryptamine receptor 2A (Homo sapiens, UniProt P28223); test: Agonist activity at human recombinant 5HT2A receptor expressed in Swiss mouse 3T3 cells assessed as induction of calcium mobilization by FLIPR assay; assay type: functional, cell-based; conditions: for Emax: NIH3T3
Chain of 5-hydroxytryptamine receptor 2A (P28223 whole entry): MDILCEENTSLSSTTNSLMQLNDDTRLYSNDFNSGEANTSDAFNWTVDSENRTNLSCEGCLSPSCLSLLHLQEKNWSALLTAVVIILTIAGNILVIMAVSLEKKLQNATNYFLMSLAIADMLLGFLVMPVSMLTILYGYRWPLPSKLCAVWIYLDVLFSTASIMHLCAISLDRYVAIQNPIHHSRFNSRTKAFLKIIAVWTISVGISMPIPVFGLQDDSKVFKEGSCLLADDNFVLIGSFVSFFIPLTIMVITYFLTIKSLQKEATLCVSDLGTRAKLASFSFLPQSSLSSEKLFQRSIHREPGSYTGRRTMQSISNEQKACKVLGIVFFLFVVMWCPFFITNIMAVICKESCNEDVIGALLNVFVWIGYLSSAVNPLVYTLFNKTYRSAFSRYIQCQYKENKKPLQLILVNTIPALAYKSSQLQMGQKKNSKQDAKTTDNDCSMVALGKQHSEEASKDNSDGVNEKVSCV

[5] = molecular target: 5-hydroxytryptamine receptor 2B (Homo sapiens, UniProt P41595); test: Agonist activity at human recombinant 5HT2B receptor expressed in Swiss mouse 3T3 cells assessed as induction of calcium mobilization by FLIPR assay; assay type: functional, cell-based; conditions: for Emax: NIH3T3
Chain of 5-hydroxytryptamine receptor 2B (P41595 whole entry): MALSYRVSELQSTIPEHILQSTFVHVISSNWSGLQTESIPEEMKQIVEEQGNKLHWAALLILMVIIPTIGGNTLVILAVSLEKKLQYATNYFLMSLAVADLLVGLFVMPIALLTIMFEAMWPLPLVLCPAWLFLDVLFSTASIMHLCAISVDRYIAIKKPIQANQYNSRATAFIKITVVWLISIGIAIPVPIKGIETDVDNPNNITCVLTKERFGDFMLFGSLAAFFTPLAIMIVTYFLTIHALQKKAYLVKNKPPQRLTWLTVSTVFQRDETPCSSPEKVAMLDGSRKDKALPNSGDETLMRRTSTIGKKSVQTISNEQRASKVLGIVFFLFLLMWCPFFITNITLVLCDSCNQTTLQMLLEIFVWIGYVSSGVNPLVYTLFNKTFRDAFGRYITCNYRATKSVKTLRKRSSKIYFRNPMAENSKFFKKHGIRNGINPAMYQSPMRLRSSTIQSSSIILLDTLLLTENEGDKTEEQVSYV

[6] = molecular target: 5-hydroxytryptamine receptor 1B (Homo sapiens) (UniProt P28222); test: Binding affinity to human 5HT1B receptor
Chain of 5-hydroxytryptamine receptor 1B (Homo sapiens) (P28222 whole entry): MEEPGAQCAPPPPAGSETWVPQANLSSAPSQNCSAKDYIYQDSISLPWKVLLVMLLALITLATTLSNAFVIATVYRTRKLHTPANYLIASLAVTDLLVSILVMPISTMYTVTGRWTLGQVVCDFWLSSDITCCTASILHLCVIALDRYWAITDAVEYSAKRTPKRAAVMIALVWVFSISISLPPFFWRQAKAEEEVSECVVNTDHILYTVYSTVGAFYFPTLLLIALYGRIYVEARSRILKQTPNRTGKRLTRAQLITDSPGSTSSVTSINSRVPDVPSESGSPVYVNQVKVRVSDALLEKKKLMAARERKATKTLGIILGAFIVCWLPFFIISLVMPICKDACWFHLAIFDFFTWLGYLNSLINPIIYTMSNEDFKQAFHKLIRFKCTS

[7] = molecular target: 5-hydroxytryptamine receptor 6 (Homo sapiens) (UniProt P50406); test: Binding affinity to human 5HT6 receptor
Chain of 5-hydroxytryptamine receptor 6 (Homo sapiens) (P50406 whole entry): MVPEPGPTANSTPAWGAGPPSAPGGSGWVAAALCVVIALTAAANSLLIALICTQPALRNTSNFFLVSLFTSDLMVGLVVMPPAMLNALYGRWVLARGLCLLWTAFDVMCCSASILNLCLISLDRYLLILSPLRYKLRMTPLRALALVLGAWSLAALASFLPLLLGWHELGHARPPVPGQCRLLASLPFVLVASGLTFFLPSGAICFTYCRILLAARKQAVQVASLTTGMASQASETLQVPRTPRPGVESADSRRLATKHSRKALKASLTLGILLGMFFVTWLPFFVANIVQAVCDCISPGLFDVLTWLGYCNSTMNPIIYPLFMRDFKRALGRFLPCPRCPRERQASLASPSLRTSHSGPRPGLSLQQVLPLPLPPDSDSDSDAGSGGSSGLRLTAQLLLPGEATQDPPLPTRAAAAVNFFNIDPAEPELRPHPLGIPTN

[8] = molecular target: T3, B2 bradykinin receptor (Homo sapiens) (UniProt P30411); test: Binding affinity to human bradykinin B2 receptor
T3 sequence (whole entry): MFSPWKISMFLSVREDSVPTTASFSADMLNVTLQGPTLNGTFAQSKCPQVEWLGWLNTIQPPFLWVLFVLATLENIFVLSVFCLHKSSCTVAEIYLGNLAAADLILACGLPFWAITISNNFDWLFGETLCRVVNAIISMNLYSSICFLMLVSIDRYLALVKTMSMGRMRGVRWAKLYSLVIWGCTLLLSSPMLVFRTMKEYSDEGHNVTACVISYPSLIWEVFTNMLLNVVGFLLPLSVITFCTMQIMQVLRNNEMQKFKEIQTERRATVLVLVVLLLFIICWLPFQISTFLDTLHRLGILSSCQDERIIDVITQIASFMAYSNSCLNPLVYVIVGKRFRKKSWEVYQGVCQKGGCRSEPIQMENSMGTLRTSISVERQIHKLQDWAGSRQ

[9] = molecular target: GABA-A receptor; agonist GABA site (Homo sapiens) (UniProt P14867+P47870+P28472+P48169+P34903+P18505+P47869+P31644+Q16445); test: Binding affinity to human GABAA receptor; assay type: protein-complex assay
[10] = test system: Canis familiaris; test: Increase in urethral pressure in continuous iv dosed dog model of stress urinary incontinence; assay type: functional, Canis lupus familiaris, Urethra
[11] = molecular target: 5-hydroxytryptamine receptor 1D (Homo sapiens) (UniProt P28221); test: Binding affinity to human 5HT1D receptor
Chain of 5-hydroxytryptamine receptor 1D (Homo sapiens) (P28221 whole entry): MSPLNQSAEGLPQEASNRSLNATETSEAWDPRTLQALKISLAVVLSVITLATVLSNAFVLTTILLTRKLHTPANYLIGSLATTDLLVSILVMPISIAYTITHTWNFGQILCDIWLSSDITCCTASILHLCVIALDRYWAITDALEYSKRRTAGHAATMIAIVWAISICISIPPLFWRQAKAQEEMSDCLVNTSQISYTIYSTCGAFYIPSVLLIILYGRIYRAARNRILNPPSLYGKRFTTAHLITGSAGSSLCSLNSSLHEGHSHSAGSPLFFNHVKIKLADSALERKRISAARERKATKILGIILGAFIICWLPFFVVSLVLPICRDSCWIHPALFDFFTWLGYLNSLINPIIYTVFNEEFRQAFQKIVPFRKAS

[12] = test system: Canis familiaris; test: Plasma concentration in continuous iv dosed dog; assay type: ADME, organism-based, Canis lupus familiaris; conditions: in vivo
[13] = Metabolic stability in human liver microsomes; assay type: ADME, Microsome; conditions: read-out: Stability
[14] = Efflux ratio of permeability across MDCK cell membrane; assay type: ADME, cell-based, Canis lupus familiaris; conditions: dog
[15] = Lipophilicity, log D at pH 7.4; assay type: physicochemical; conditions: buffer

With `O=c1ccc(N2CCNCC2)nn1CCOc1cccc(Cl)c1Cl` the pEC50 [1] was under 5.67.

`COc1ccccc1OCCn1nc(N2CCNCC2)ccc1=O` showed a pEC50 [1] of under 5.00.

`O=c1ccc(N2CCNCC2)nn1CCOc1ccccc1C(F)(F)F` showed a pKi [2] of 6.37, an Emax [3] of 45% and a pEC50 [1] of 7.33. The pEC50 [4] was 5.96, the Emax [4] was 49% and the pEC50 [5] was under 5.00.

Compound `C[C@H](Cn1nc(N2CCNCC2)ccc1=O)Oc1ccccc1Cl` has an Emax [3] of 53% and a pEC50 [1] of 6.07.

In the case of `O=c1c2c(c(N3CCNCC3)nn1CCOc1ccccc1Cl)CCC2`, the pEC50 [1] was under 5.00.

With `Cc1ccccc1OCCn1nc(N2CCNCC2)ccc1=O` the Emax [3] was 36% and the pEC50 [1] was under 5.34.

In the case of `C[C@H]1CN(c2ccc(=O)n(CCOc3ccccc3Cl)n2)CCN1`, the pEC50 [1] was under 5.00.

With `C[C@@H]1CNCCN1c1ccc(=O)n(CCOc2ccccc2C(F)(F)F)n1` the pKi [2] was 7.05, the Activity [6] was under 1000 nM and the Activity [7] was under 1000 nM. It also gave an Emax [3] of 51%, a pEC50 [1] of 7.96 and an Activity [8] of under 1000 nM. For the same compound, the Activity [9] was under 1000 nM, the pEC50 [4] was 7.39 and the Emax [4] was 61%. For the same compound, the pEC50 [5] was under 5.58, the Activity [10] was over 20% and the Activity [11] was under 1000 nM. For the same compound, the concentration [12] was 52 nM.

With `N#Cc1ccccc1OCCn1nc(N2CCNCC2)ccc1=O` the Emax [3] was 69% and the pEC50 [1] was 6.94.

`O=c1ccc(N2CCNCC2)nn1CCOc1ccccc1` showed a pEC50 [1] of under 5.00.

With `C[C@H](COc1ccccc1Cl)n1nc(N2CCNCC2)ccc1=O` the Emax [3] was 55% and the pEC50 [1] was under 5.72.

In the case of `C[C@@H](COc1ccccc1Cl)n1nc(N2CCNCC2)ccc1=O`, the pKi [2] was 6.14, the Emax [3] was 77% and the pEC50 [1] was 7.60. For the same compound, the pEC50 [4] was 7.19, the Emax [4] was 69% and the pEC50 [5] was 6.30. The Emax [5] was 30%.

Compound `Cc1cc(=O)n(CCOc2ccccc2Cl)nc1N1CCNCC1` has an Emax [3] of 31% and a pEC50 [1] of 6.29.

For `CC[C@@H]1CNCCN1c1ccc(=O)n(CCOc2ccccc2Cl)n1`, the Emax [3] was 41% and the pEC50 [1] was 6.39.

`Cc1cc(N2CCNCC2)nn(CCOc2ccccc2Cl)c1=O` showed a pEC50 [1] of under 5.00.

Compound `C[C@@H](Cn1nc(N2CCNCC2)ccc1=O)Oc1ccccc1Cl` has an Emax [3] of 87% and a pEC50 [1] of 6.44.

With `O=c1ccc(N2CCNCC2)nn1CCOc1ccc(Cl)cc1` the pEC50 [1] was under 5.00.

`O=c1ccc(N2CCNCC2)nn1CCOc1ccccc1Br` gave an Emax [3] of 34% and a pEC50 [1] of 7.00.

For `O=c1ccc(N2CCNCC2)nn1CCOc1ccccc1Cl`, the pKi [2] was 5.80, the Emax [3] was 58% and the pEC50 [1] was 6.79. The microsomal CLint [13] was under 7 µL/min/mg, the pEC50 [4] was 6.60 and the Emax [4] was 41%. The pEC50 [5] was under 5.00, the efflux ratio [14] was 5 and the logD [15] was 0.6.

In the case of `C[C@@H]1CNCCN1c1ccc(=O)n(CCOc2ccccc2Cl)n1`, the pKi [2] was 6.49, the Emax [3] was 51% and the pEC50 [1] was 7.60. The microsomal CLint [13] was 9.8 µL/min/mg, the pEC50 [4] was 6.94 and the Emax [4] was 42%. For the same compound, the pEC50 [5] was under 5.00, the efflux ratio [14] was 6 and the logD [15] was 0.9.

In the case of `O=CC1CNCCN1c1ccc(=O)n(CCOc2ccccc2Cl)n1` (stereo not given), the pEC50 [1] was under 5.00.

In the case of `O=c1ccc(N2CCNCC2)nn1CCOc1cccc(Cl)c1`, the pEC50 [1] was under 5.00.

For `Clc1ccccc1CCOc1cncc(N2CCNCC2)n1`, the Emax [3] was 69%, the pEC50 [1] was 8.00 and the microsomal CLint [13] was 94 µL/min/mg. It also gave a pEC50 [4] of 6.51, an Emax [4] of 56% and a pEC50 [5] of 6.73. The Emax [5] was 42%, the efflux ratio [14] was 2 and the logD [15] was 2.2.

In the case of `C[C@H]1CNCCN1c1ccc(=O)n(CCOc2ccccc2Cl)n1`, the pEC50 [1] was under 5.00.

For `Clc1cccc(N2CCNCC2)c1`, the Emax [4] was 58%.

— ChEMBL document CHEMBL1156026, “Design and synthesis of pyridazinone-based 5-HT(2C) agonists” (Bioorg Med Chem Lett, 2009)
